{"data": "Experimental data pooled from the literature", "SLC22A2": "Solute carrier family 22 member 2 (SLC22A2, Homo sapiens, UniProt O15244)", "note": "Lines come from different studies, so protocols differ."}
{"SMILES": "CC(C)n1cc(C#N)c2cc(-n3cc(C(=O)O)cn3)ccc21", "test system": "human, plasma", "conditions": "oral, 400 mg, single dose, fasted, healthy volunteers", "quantity": "half-life", "value": "13.1 h"}
{"SMILES": "CC[C@H](C)[C@H](NC(=O)[C@H](CCC(=O)O)NC(=O)[C@H](CO)NC(=O)[C@@H](NC(=O)[C@@H](N)CO)C(C)C)C(=O)N[C@@H](CCC(N)=O)C(=O)N[C@@H](CC(C)C)C(=O)N[C@@H](CCSC)C(=O)N[C@@H](Cc1cnc[nH]1)C(=O)N[C@@H](CC(N)=O)C(=O)N[C@@H](CC(C)C)C(=O)NCC(=O)N[C@@H](CCCCN)C(=O)N[C@@H](Cc1cnc[nH]1)C(=O)N[C@@H](CC(C)C)C(=O)N[C@@H](CC(N)=O)C(=O)N[C@@H](CO)C(=O)N[C@@H](CCSC)C(=O)N[C@@H](CCC(=O)O)C(=O)N[C@@H](CCCN=C(N)N)C(=O)N[C@H](C(=O)N[C@@H](CCC(=O)O)C(=O)N[C@@H](Cc1c[nH]c2ccccc12)C(=O)N[C@@H](CC(C)C)C(=O)N[C@@H](CCCN=C(N)N)C(=O)N[C@@H](CCCCN)C(=O)N[C@@H](CCCCN)C(=O)N[C@@H](CC(C)C)C(=O)N[C@@H](CCC(N)=O)C(=O)N[C@@H](CC(=O)O)C(=O)N[C@H](C(=O)N[C@@H](Cc1cnc[nH]1)C(=O)N[C@@H](CC(N)=O)C(=O)N[C@@H](Cc1ccccc1)C(=O)O)C(C)C)C(C)C", "assay": "chemical stability, HPLC", "test system": "aqueous buffer", "conditions": "0.5 mg/mL, 2 min, pH 6.5", "quantity": "compound remaining", "value": "100%"}
{"SMILES": "CC(C)(O)c1ccccc1-c1ccc2[nH]c(/C=C/c3ccc(C(F)(F)F)cc3)nc2c1", "test system": "male human, plasma", "conditions": "oral, 60 mg, single dose, fasted, healthy volunteers", "quantity": "half-life", "value": "53.4 h"}
{"SMILES": "COc1ccc(-c2ocnc2C(=O)NCCCn2cncn2)cc1Cl", "target or system": "THLE", "assay": "cell growth or viability", "quantity": "IC50", "value": "117000 nM"}
{"SMILES": "COc1ccc(S(=O)(=O)ON=C2C=C(C)C(=O)C(C)=C2)cc1", "target or system": "MDA-MB-468", "assay": "cell growth or viability", "quantity": "CC50", "value": "2570 nM"}
{"SMILES": "C=C[C@H]1C[N@@]2CC[C@H]1C[C@@H]2[C@@H](O)c1ccnc2ccc(OC)cc12", "target or system": "SLC22A2", "assay": "transporter uptake, inhibitor", "test system": "MDCK-II", "conditions": "100 µM, 5 min", "quantity": "inhibition", "value": "78%"}
{"SMILES": "COC(=O)c1csc(C(=O)c2c[nH]c3ccccc23)n1", "target or system": "Aryl hydrocarbon receptor (AHR, Homo sapiens, UniProt P35869)", "assay": "reporter gene, agonist, luciferase", "quantity": "EC50", "value": "4.6 nM"}
{"SMILES": "CON=C(N)c1ccc(-c2ccc(-c3ccc(C(N)=NOC)cc3)o2)cc1", "target or system": "Cytochrome P450 1B1 (CYP1B1, Homo sapiens, UniProt Q16678)", "assay": "enzyme activity, substrate", "quantity": "Km", "value": "0.3 µM"}
{"SMILES": "O=C(O)CSc1nnc(Br)n1-c1ccc(C2CC2)c2ccccc12", "target or system": "SLC22A2", "assay": "transporter uptake, inhibitor", "test system": "MDCK-II", "conditions": "100 µM, 5 min", "quantity": "inhibition", "value": "26%"}
